Four compounds from ChEMBL document CHEMBL4387780, “Molecular and cellular studies evaluating a potent 2-cyanoindolizine catechol diether NNRTI targeting wildtype and Y181C mutant HIV-1 reverse transcriptase” (Bioorg Med Chem Lett, 2019) can be followed below.

A short description of data set [1]: Cytotoxicity against human MT2 cells infected with wild-type HIV1 NL4-3 measured 48 hrs by MTT assay. It counts as cell-based. A general note: Tetrazolium dyes change colour on reduction, which living cells bring about.
Data set [2] deals with Human immunodeficiency virus 1. Nature of the data set: Antiviral activity against wild-type HIV1 NL4-3 infected in human MT2 cells measured 5 days post-infection by MTT assay. Conditions: for EC50: Human immunodeficiency virus 1, NL4-3, MT2, 5 days; call rule not given here.
Data set [3] relates to Human immunodeficiency virus 1. Nature of the data set: Antiviral activity against HIV1 NL4-3 harboring Y181C mutant infected in human MT2 cells measured 5 days post-infection by MTT assay.
For data set [4], the target named is Human immunodeficiency virus type 1 reverse transcriptase (Human immunodeficiency virus 1, UniProt Q72547, Y181C). Nature of the data set: Inhibition of recombinant HIV1 reverse transcriptase p66/p51 Y181C mutant expressed in Escherichia coli BL21 (DE3) pLysS cells preincubated followed by primer/template addition and measured after 30 mins by picogreen dye-based fluorescence assay. The method, boiled down: (§1)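 RT pre-incubated with inhibitor at increasing concentrations to allow binding. Reaction started by adding substrate and co-substrates, run 30 min at 10 nM active-site RT, then quenched with EDTA. dsDNA product read as RFU with PicoGreen dye. Each concentration in triplicate, with a pre-quenched negative control. IC50 from a quadratic inhibition curve fit.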

For data set [5], the target named is Human immunodeficiency virus type 1 reverse transcriptase (Human immunodeficiency virus 1, UniProt Q72547). Briefly: Inhibition of recombinant HIV1 reverse transcriptase p66/p51 expressed in Escherichia coli BL21 (DE3) pLysS cells preincubated followed by primer/template addition and measured after 30 mins by picogreen dye-based fluorescence assay. The method, boiled down: as §1

Data set [6] is described as follows: Solubility of the compound in water at pH 7. It counts as physicochemical.
Data set [7] is described as follows: Cytotoxicity against human MT2 cells infected with HIV1 NL4-3 harboring Y181C mutant measured 48 hrs by MTT assay. It counts as cell-based.
Setting [8] is: Human immunodeficiency virus 1, NL4-3, MT2, 5 days, read-out: EC50.

By CC50 is commonly meant the concentration giving 50% cytotoxicity. As usually defined, the EC50 is the concentration at which the effect is half-maximal. Broadly, the IC50 is the concentration at which inhibition is half-maximal. In general, solubility refers to the dissolved amount per volume that the medium holds. Low readings indicate a poorly soluble substance, high ones a readily soluble substance.

Values after ≈ are worked out from the molar mass of the structure shown. Some results are limits rather than exact numbers.

For `Cc1ccnc2c1NC(=O)c1cccnc1N2C1CC1` [NEVIRAPINE], the CC50 at 48 h in data set [1] is over 100 µM. Further, the EC50 in data set [2] is 300 nM; in data set [3], “Not Active”.
For the compound `N#Cc1cc2c(Oc3ccc(F)cc3OCCn3ccc(=O)[nH]c3=O)cc(F)cn2c1`, the half-inhibitory concentration (IC50) in data set [4] was 5.5 nM; in data set [5], 4.5 nM. Moreover, the CC50 at 48 h in data set [1] came to 90 µM; in data set [7], 55 µM. In data set [6], the solubility was 43.8 µg/mL (≈ 103 µM). For the same compound, the Activity result in data set [2] and in data set [3] was “Dose-dependent effect” each time. In addition, the EC50 in data set [2] was found to be 4.7 nM; in data set [3] (setting [8]), 3.2 nM.
In turn, `Cc1cc(/C=C/C#N)cc(C)c1Nc1ccnc(Nc2ccc(C#N)cc2)n1` [RILPIVIRINE] had a CC50 at 48 h in data set [1] of 8 µM. Also, the 50% effective concentration (EC50) in data set [3] (setting [8]) came to […].
In data set [6], `Cc1cc(C#N)cc(C)c1Oc1nc(Nc2ccc(C#N)cc2)nc(N)c1Br` [ETRAVIRINE] returned a solubility of under 1 µg/mL.
